# Measured values from different studies.
# Lines come from different studies, so protocols differ.
# Target: MAP kinase-interacting serine/threonine-protein kinase 2 (MKNK2, Homo sapiens, UniProt Q9HBH9)
SMILES,observed,action,technique,tested at,quantity,value
Cc1ccc(Nc2nccc(N(C)c3ccc4c(C)n(C)nc4c3)n2)cc1S(N)(=O)=O,enzyme activity,inhibitor,,0.3 µM,inhibition,3%
COc1cc(Nc2cnc(C#N)c(O[C@H](C)CN(C)C)n2)ncc1-c1cnn(C)c1,enzyme activity,inhibitor,radiometric,10 µM,remaining activity,112%
CCCOc1ccc(OC)c(F)c1C(=O)c1ccc(C(=O)N[C@@H]2CNC[C@H]2NC(=O)c2ccc3[nH]ncc3c2)cc1,enzyme activity,inhibitor,,10 µM,remaining activity,67%
Cc1cnc(NC2CCOCC2)nc1-n1cnc(C(=O)NC(CN)c2cc(F)cc(Cl)c2)c1 (centres unmarked),enzyme activity,inhibitor,radiometric,1 µM,remaining activity,25%
Cc1ncc(C(=O)Nc2ccc(CN3CCN(C)CC3)c(C(F)(F)F)c2)cc1C#Cc1cnc2cccnn12,enzyme activity,inhibitor,,0.123 µM,inhibition,51%
Cc1ccc(NC(=O)c2ccc(C)c(C(F)(F)F)c2)cc1C#Cc1nn(C2CCC(O)CC2)c2ncnc(N)c12 (centres unmarked),cell-free assay,,,10 µM,remaining signal,96%
O=C1NC(=O)c2cc(Nc3ccc(F)cc3)c(Nc3ccc(F)cc3)cc21,cell-free assay,,,0.5 µM,remaining signal,101%
FC(F)(F)Oc1cccc(-c2cnc3ccc(-c4ccncc4)nn23)c1,enzyme activity,inhibitor,radiometric,1 µM,activity vs control,66%
CNC(=O)c1cc(Oc2ccc(NC(=O)Nc3ccc(Cl)c(C(F)(F)F)c3)cc2)ccn1,enzyme activity,inhibitor,,0.3 µM,inhibition,61%
CSc1cccnc1N1CCN(Cc2nc3ccccc3[nH]2)CC1,cell-free assay,,competition with immobilised ligand,1 µM,remaining binding,75%
CCN(CC)CCNC(=O)c1c(C)[nH]c(/C=C2\C(=O)Nc3ccc(F)cc32)c1C,enzyme activity,inhibitor,,10 µM,inhibition,6%
NS(=O)(=O)c1cc(NC(=O)C2(c3ccccc3Cl)CC2)ccc1Oc1cccc(Cl)c1,cell-free assay,,competition with immobilised ligand,1 µM,remaining binding,100%
Cc1sc(C(=O)NC2COC2)cc1-n1cc(NC(=O)Nc2c(F)cccc2Cl)cn1,enzyme activity,inhibitor,,10 µM,remaining activity,83.4%
COc1cc2c(Nc3ccc(Br)cc3F)ncnc2cc1OCC1CCN(C)CC1,cell-free assay,,,0.5 µM,remaining signal,86.9%
O=C(Nc1cnn(-c2csc(C(=O)NC3COC3)c2)c1)Nc1c(F)cccc1Cl,enzyme activity,inhibitor,,5 µM,remaining activity,90.8%
CC(C)(C)C(=O)c1sc(NC2CCCCC2)nc1N,enzyme activity,inhibitor,,10 µM,remaining activity,96%
COc1cc(-c2cn(C3CCc4ccccc4N(CC(F)(F)F)C3=O)nn2)ccc1-n1ccc(C)n1 (centres unmarked),cell-free assay,,competition with immobilised ligand,1 µM,remaining binding,66%
Clc1ccc(Nc2nnc(Cc3ccncc3)c3ccccc23)cc1,cell-free assay,,,0.5 µM,remaining signal,101%
COc1cc(Cl)c(C(=O)N[C@@H](CN[C@H]2CC[C@@H](N)CC2)Cc2ccc(C#N)cc2)cc1-c1ccc(CN[C@H](C)c2ccc(C)cc2)o1,enzyme activity,inhibitor,,1 µM,remaining activity,102%
O=C(NCc1ncc(C(F)(F)F)cc1Cl)c1ccc2c(c1)C1(CCS(=O)(=O)CC1)[C@@H](C1CC1)N2S(=O)(=O)c1ccc(F)cc1,cell-free assay,,competition with immobilised ligand,1 µM,remaining binding,76%
N#CCCc1ccc2c(c1)-c1[nH]c3ccc([N+](=O)[O-])cc3c1CC(=O)N2,cell-free assay,,,0.5 µM,remaining signal,87.7%
Cn1c(=O)n(-c2ccc(C(C)(C)C#N)cc2)c2c3cc(-c4cnc5ccccc5c4)ccc3ncc21,enzyme activity,inhibitor,,10 µM,remaining activity,94%
COc1cc(/C=C/C(=O)CC(=O)/C=C/c2ccc(O)c(OC)c2)ccc1O,enzyme activity,inhibitor,,1 µM,activity vs control,129%
CC(C)(C)c1nc(-c2cccc(NS(=O)(=O)c3c(F)cccc3F)c2F)c(-c2ccnc(N)n2)s1,enzyme activity,inhibitor,radiometric,1 µM,remaining activity,63%
Cc1c[nH]c2nccc(Oc3c(F)cc(Nc4cc(Cl)nc(N)n4)cc3F)c12,cell-free assay,,competition with immobilised ligand,0.1 µM,remaining binding,90%
Oc1cccc(-c2nc(N3CCOCC3)c3oc4ncccc4c3n2)c1,enzyme activity,inhibitor,,10 µM,remaining activity,90%
CC(=O)N1CCC(c2ccc(C(=O)NC3=NCCN3)cc2C(F)(F)F)CC1,cell-free assay,,competition with immobilised ligand,1 µM,remaining binding,100%
Cc1cc(NC(=O)c2cccc3cc(-c4cccc5[nH]nc(N)c45)ccc23)ccc1F,enzyme activity,inhibitor,,0.1 µM,activity vs control,111%
Cn1nc(C(=O)NCc2ccc(C(=O)O)cc2)cc1-c1ccc2[nH]ccc2c1,cell-free assay,,competition with immobilised ligand,0.1 µM,remaining binding,96%
O=C(CSc1nc2nccnc2c(=O)n1CCc1ccccc1)Nc1nccs1,enzyme activity,inhibitor,,10 µM,inhibition,-11%
CC(=O)C1=C(C)N(c2cccc(C(F)(F)F)c2)C(=O)N[C@@H]1c1ccc(C#N)nc1,cell-free assay,,competition with immobilised ligand,1 µM,remaining binding,84.8%
C=CC(=O)Nc1cc(Nc2nccc(Nc3cc(Cl)c(F)cc3C(C)(C)O)n2)c(OC)cc1N1CC[C@@H](N(C)C)C1,enzyme activity,inhibitor,,1 µM,inhibition,67%
